Laboratory results from paper PMC6380921 (Environmental science & technology, 2019).

What was measured:
[1] = target: T1, recombinant human CYP2A6 (Homo sapiens, UniProt P11509); test: PCB biotransformation assay with recombinant human CYP2A6; type: in vitro ADME; details: for enantiomeric fraction (EF) of OH-PCB metabolite, CYP2A6: EF = Area E1/(Area E1 + Area E2), 50 μM PCB, 60 min, 37 °C, 10 pmol/mL P450; for metabolite as percent of ΣOH-PCBs of the parent PCB, CYP2A6: racemic PCB 50 µM, 10 pmol P450/mL, 37°C, mean ± SD; for ratio of 3–103: 5–95: 4–95: 4’−95 (relative to 4’−95 = 1), recombinant CYP2A6: PCB 95 incubation
T1 sequence (P11509 1-494): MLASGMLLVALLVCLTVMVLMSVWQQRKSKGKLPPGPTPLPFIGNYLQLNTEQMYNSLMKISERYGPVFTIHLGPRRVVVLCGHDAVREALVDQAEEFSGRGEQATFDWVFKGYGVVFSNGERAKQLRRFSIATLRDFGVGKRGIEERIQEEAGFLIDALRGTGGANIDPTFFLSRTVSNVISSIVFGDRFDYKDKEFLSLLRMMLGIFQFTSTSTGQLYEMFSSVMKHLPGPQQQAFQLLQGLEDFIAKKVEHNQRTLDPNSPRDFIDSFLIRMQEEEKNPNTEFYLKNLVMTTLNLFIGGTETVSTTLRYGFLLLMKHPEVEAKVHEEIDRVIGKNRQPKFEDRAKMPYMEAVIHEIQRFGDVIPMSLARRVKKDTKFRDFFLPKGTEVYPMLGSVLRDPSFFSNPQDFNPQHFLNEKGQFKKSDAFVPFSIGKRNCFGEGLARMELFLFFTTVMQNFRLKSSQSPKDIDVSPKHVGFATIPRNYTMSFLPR

[2] = system: human liver microsomes (HLMs); details: cited from earlier work; for enantiomeric fraction (EF) of 1,2-shift products, HLMs: incubations with HLMs; for enantiomeric fraction (EF) of 5-hydroxylated metabolites, HLMs: metabolism studies with HLMs; for ratio of 3–103: 5–95: 4–95: 4’−95 (relative to 4’−95 = 1), HLMs: PCB 95 with HLMs
[3] = target: T2, recombinant human CYP2B6 (Homo sapiens, UniProt P20813); test: PCB biotransformation assay with recombinant human CYP2B6; type: in vitro ADME; details: for enantiomeric fraction (EF) of OH-PCB metabolite, CYP2B6: EF = Area E1/(Area E1 + Area E2), 50 μM PCB, 60 min, 37 °C, 10 pmol/mL P450; for metabolite as percent of ΣOH-PCBs of the parent PCB, CYP2B6: racemic PCB 50 µM, 10 pmol P450/mL, 37°C, mean ± SD
T2 sequence (P20813 1-491): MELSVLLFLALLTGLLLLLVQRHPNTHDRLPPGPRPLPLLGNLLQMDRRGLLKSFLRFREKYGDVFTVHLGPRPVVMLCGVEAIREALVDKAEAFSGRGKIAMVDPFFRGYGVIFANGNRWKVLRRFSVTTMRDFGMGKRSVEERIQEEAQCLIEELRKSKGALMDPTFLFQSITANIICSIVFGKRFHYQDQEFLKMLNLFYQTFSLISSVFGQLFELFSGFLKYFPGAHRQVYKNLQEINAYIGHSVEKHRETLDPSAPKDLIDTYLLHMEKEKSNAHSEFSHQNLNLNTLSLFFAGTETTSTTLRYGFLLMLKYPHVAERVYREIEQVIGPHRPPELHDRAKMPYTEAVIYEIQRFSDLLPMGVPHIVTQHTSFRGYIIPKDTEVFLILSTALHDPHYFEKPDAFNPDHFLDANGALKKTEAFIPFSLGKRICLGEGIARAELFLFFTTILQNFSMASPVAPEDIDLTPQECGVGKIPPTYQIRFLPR

[4] = target: T2, recombinant human CYP2B6; details: cited from earlier work
[5] = target: recombinant human CYP2E1 (Homo sapiens, UniProt P05181); details: cited from earlier work
[6] = target: T3, recombinant human CYP1A2 (Homo sapiens, UniProt P05177); details: cited from earlier work
T3 sequence (P05177 1-516): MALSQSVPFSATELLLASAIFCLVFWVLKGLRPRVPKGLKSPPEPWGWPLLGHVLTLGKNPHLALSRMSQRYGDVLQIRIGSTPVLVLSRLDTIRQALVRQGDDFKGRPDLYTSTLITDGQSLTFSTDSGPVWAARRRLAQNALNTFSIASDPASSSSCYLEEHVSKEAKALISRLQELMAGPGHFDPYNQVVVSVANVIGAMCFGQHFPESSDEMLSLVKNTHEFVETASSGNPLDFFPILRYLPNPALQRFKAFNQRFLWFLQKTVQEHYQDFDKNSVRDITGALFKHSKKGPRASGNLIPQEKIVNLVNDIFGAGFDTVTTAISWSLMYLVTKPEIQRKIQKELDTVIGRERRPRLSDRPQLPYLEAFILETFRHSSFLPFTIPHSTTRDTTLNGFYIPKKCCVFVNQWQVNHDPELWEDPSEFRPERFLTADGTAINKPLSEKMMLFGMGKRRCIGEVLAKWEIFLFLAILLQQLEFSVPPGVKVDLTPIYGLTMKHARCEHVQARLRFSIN

[7] = target: T4, recombinant human CYP3A4 (Homo sapiens, UniProt P08684); details: cited from earlier work
[8] = target: T3, recombinant human CYP1A2; test: PCB biotransformation assay with recombinant human CYP1A2; type: in vitro ADME; details: racemic PCB 50 µM; 10 pmol P450/mL; 37°C
Summary of the method: (§1)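 Human P450 co-expressed with human CYP-reductase in E. coli, 10 pmol/mL, in 0.1 M phosphate pH 7.4 with 3 mM MgCl2 and NADPH-regenerating system (~1 mM NADPH final). After 5 min preincubation, racemic PCB added (50 µM final, DMSO ≤0.5% v/v); incubated up to 60 min at 37°C; stopped with ice-cold NaOH plus heating. OH-PCBs identified as methylated derivatives by high-resolution GC/TOF-MS in 60-min extracts. Control Bactosomes; triplicates.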

[9] = target: T4, recombinant human CYP3A4; test: PCB biotransformation assay with recombinant human CYP3A4; type: in vitro ADME; details: racemic PCB 50 µM; 10 pmol P450/mL; 37°C
Summary of the method: as §1

T4 sequence (P08684 whole entry): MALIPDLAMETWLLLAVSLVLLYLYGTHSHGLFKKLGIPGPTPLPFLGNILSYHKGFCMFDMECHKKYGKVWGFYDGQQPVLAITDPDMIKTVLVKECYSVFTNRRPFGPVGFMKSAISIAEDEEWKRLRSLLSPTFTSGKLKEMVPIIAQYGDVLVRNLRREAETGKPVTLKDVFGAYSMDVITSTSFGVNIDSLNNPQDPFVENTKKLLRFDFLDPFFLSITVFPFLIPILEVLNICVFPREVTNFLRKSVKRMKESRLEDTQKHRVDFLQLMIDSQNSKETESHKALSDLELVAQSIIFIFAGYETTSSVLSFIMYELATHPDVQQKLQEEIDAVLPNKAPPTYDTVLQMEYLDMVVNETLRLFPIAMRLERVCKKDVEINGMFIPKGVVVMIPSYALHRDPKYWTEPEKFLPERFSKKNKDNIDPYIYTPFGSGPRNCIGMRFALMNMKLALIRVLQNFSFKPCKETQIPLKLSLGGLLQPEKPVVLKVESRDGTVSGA
Chain of recombinant human CYP2E1 (P05181 whole entry): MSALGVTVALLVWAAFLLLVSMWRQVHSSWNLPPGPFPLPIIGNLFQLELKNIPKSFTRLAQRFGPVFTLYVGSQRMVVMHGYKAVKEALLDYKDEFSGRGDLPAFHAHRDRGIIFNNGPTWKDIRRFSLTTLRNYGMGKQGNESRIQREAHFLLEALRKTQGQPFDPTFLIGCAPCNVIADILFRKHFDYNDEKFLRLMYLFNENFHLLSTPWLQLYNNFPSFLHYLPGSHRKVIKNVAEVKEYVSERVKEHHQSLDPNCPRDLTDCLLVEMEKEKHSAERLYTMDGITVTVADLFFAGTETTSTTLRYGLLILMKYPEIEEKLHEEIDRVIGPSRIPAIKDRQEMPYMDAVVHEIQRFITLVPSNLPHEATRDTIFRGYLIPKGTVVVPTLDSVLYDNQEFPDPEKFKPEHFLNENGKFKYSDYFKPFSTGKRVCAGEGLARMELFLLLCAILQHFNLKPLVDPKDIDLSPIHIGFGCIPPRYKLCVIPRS

Oc1c(Cl)cc(Cl)c(-c2ccc(Cl)cc2Cl)c1Cl [3–100]
enantiomeric fraction (EF) of OH-PCB metabolite, CYP2A6 [1]: 0.92 | metabolite as percent of ΣOH-PCBs of the parent PCB, CYP2A6 [1]: 81 ± 2% | enantiomeric fraction (EF) of 1,2-shift products, HLMs [2]: 0.85

Oc1cc(Cl)c(Cl)c(-c2c(Cl)ccc(Cl)c2Cl)c1Cl [5–136]
ratio of 5–136: 4–136 (4–136 = 1) formed with CYP2A6 ([1]; PCB 136 incubation): 0.3 | enantiomeric fraction (EF) of OH-PCB metabolite, CYP2B6 [3]: 0.50 | metabolite as percent of ΣOH-PCBs of the parent PCB, CYP2B6 [3]: 94 ± 0.3% | ratio of 5–136: 4–136 (4–136 = 1), HLMs ([2]; PCB 136 with HLMs): 0.39 | ratio of 5–136: 4–136 (4–136 = 1), HLMs, earlier study ([2]; PCB 136 with HLMs): 1.3 | enantiomeric fraction (EF) of 5-hydroxylated metabolites, HLMs [2]: 0.31

Clc1ccc(Cl)c(-c2cc(Cl)ccc2Cl)c1 [PCB 52, 2,2’,5,5’-tetrachlorobiphenyl]
oxidation by CYP2B6, earlier studies [4]: did not observe any oxidation | oxidation by CYP2E1, earlier studies [5]: did not observe any oxidation | metabolism by recombinant CYP1A2, earlier studies [6]: did not metabolize | metabolism by recombinant CYP3A4, earlier studies [7]: did not metabolize

Oc1cc(Cl)c(-c2ccc(Cl)cc2Cl)c(Cl)c1Cl [4–91]
enantiomeric fraction (EF) of OH-PCB metabolite, CYP2A6 [1]: 0.39 | enantiomeric fraction (EF) of OH-PCB metabolite, CYP2B6 [3]: 0.60

Oc1cc(Cl)c(Cl)c(-c2ccc(Cl)cc2Cl)c1Cl [5–91]
enantiomeric fraction (EF) of OH-PCB metabolite, CYP2B6 [3]: 0.49 | metabolite as percent of ΣOH-PCBs of the parent PCB, CYP2B6 [3]: 98.4 ± 0.1% | enantiomeric fraction (EF) of 5-hydroxylated metabolites, HLMs [2]: 0.47

Oc1c(Cl)cc(Cl)c(-c2cc(Cl)ccc2Cl)c1Cl [3–103]
enantiomeric fraction (EF) of OH-PCB metabolite, CYP2A6 [1]: 0.99 | ratio of 3–103: 5–95: 4–95: 4’−95 (relative to 4’−95 = 1), recombinant CYP2A6 [1]: 0.11 | ratio of 3–103: 5–95: 4–95: 4’−95 (relative to 4’−95 = 1), HLMs [2]: 0.11

Oc1cc(Cl)c(-c2c(Cl)ccc(Cl)c2Cl)c(Cl)c1Cl [4–136]
enantiomeric fraction (EF) of OH-PCB metabolite, CYP2A6 [1]: 0.10 | metabolite as percent of ΣOH-PCBs of the parent PCB, CYP2A6 [1]: 64 ± 2%

Clc1ccc(-c2c(Cl)ccc(Cl)c2Cl)c(Cl)c1Cl [PCB 132, 2,2’,3,3’,4,6’-hexachlorobiphenyl]
OH-PCB metabolites detected in incubations with CYP1A2 [8]: no metabolites were detected | OH-PCB metabolites detected in incubations with CYP3A4 [9]: no metabolites were detected

Clc1ccc(Cl)c(-c2c(Cl)ccc(Cl)c2Cl)c1 [PCB 95, 2,2’,3,5’,6-pentachlorobiphenyl]
OH-PCB metabolites detected in incubations with CYP1A2 [8]: no metabolites were detected | OH-PCB metabolites detected in incubations with CYP3A4 [9]: no metabolites were detected | oxidation by CYP2B6, earlier studies [4]: did not observe any oxidation | oxidation by CYP2E1, earlier studies [5]: did not observe any oxidation | metabolism by recombinant CYP1A2, earlier studies [6]: did not metabolize | metabolism by recombinant CYP3A4, earlier studies [7]: did not metabolize

Oc1cc(Cl)c(Cl)c(-c2cc(Cl)ccc2Cl)c1Cl [5–95]
ratio of 3–103: 5–95: 4–95: 4’−95 (relative to 4’−95 = 1), recombinant CYP2A6 [1]: 0.04 | formation rate by CYP2B6, times lower compared to CYP2A6 ([3]; PCB 95 incubation): 2 times | ratio of 3–103: 5–95: 4–95: 4’−95 (relative to 4’−95 = 1), HLMs [2]: 0.06

Oc1c(Cl)cc(Cl)c(-c2ccc(Cl)c(Cl)c2Cl)c1Cl [3’−140]
metabolite as percent of ΣOH-PCBs of the parent PCB, CYP2A6 [1]: 67 ± 1% | enantiomeric fraction (EF) of 1,2-shift products, HLMs [2]: 0.84

Clc1ccc(-c2c(Cl)ccc(Cl)c2Cl)c(Cl)c1 [PCB 91, 2,2’,3,4’,6-pentachlorobiphenyl]
OH-PCB metabolites detected in incubations with CYP1A2 [8]: no metabolites were detected | OH-PCB metabolites detected in incubations with CYP3A4 [9]: no metabolites were detected

Clc1ccc(Cl)c(-c2c(Cl)ccc(Cl)c2Cl)c1Cl [PCB 136, 2,2’,3,3’,6,6’-hexachlorobiphenyl]
OH-PCB metabolites detected in incubations with CYP1A2 [8]: no metabolites were detected | OH-PCB metabolites detected in incubations with CYP3A4 [9]: no metabolites were detected

Oc1cc(Cl)c(Cl)c(-c2ccc(Cl)c(Cl)c2Cl)c1Cl [5’−132]
enantiomeric fraction (EF) of OH-PCB metabolite, CYP2B6 [3]: 0.32 | metabolite as percent of ΣOH-PCBs of the parent PCB, CYP2B6 [3]: 81 ± 7% | enantiomeric fraction (EF) of 5-hydroxylated metabolites, HLMs [2]: 0.19
